Data published in ChEMBL document CHEMBL4190389, “Synthesis and activity of di- or trisubstituted N-(phenoxyalkyl)- or N-{2-[2-(phenoxy)ethoxy]ethyl}piperazine derivatives on the central nervous system” (Bioorg Med Chem Lett, 2018).
pIC50, pKi: −log10 of the molar value. Activity calls are given as the source filed them. No cut-off for these calls is given here.

Tests used:
D(2) dopamine receptor [1] = target: T1, D(2) dopamine receptor (Homo sapiens, UniProt P14416); assay: Agonist activity at human D2 receptor expressed in CHO-K1 cells co-expressing Galphaqi5 assessed as increase apomorphine-induced calcium mobilization measured for 30 secs by aequorin-derived luminescence assay relative to apomorphine; format: functional, cell-based
T1 sequence (P14416 whole entry): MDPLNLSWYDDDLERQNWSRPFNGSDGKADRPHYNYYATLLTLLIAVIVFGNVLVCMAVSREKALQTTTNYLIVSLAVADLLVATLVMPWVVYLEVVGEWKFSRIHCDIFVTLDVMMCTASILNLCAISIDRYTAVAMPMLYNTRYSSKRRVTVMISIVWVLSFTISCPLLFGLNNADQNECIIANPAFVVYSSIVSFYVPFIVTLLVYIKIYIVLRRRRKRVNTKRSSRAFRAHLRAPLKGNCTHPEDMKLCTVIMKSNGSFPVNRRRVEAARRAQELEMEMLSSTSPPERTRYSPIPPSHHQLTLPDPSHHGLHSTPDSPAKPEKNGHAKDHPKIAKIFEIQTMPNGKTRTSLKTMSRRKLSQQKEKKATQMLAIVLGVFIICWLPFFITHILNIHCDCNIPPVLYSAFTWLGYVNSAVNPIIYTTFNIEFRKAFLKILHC

[2] = target: T2, 5-hydroxytryptamine receptor 1A (Homo sapiens) (UniProt P08908); assay: Displacement of [3H]8-OH-DPAT from recombinant human 5-HT1A receptor expressed in HEK293 cell membranes at 10^-5 M after 60 mins by liquid scintillation counting method
T2 sequence (whole entry): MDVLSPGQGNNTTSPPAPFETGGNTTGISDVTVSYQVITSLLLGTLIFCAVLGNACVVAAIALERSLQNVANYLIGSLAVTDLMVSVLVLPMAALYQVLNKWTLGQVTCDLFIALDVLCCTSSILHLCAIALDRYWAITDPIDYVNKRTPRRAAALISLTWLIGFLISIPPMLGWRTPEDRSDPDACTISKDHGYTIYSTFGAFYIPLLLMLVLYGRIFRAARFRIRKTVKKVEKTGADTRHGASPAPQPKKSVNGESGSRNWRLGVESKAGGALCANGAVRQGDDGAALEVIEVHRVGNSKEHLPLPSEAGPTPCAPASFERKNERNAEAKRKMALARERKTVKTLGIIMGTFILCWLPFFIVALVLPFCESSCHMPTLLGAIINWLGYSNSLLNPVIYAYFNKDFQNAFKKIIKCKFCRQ

[3] = target: 5-hydroxytryptamine receptor 2A (Homo sapiens, UniProt P28223); assay: biochemical; format: cell-based, HEK293;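 note: radioligand displacement of [3H]ketanserin binding at human 5-HT2A receptor in membranes from HEK293 cells, 60 min incubation, read by liquid scintillation counting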
Chain of 5-hydroxytryptamine receptor 2A (P28223 whole entry): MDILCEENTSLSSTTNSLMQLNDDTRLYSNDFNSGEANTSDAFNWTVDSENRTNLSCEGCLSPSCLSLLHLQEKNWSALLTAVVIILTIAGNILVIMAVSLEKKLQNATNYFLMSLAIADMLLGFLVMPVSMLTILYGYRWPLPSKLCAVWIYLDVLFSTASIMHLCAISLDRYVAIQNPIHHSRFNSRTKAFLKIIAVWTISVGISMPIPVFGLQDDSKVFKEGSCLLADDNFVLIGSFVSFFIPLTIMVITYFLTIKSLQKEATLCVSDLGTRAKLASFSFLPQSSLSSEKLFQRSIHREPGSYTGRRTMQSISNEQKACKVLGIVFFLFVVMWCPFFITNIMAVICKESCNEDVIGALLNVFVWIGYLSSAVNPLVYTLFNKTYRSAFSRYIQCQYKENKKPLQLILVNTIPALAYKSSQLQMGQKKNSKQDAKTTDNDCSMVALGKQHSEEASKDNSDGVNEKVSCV

[4] = target: 5-hydroxytryptamine receptor 6 (Homo sapiens, UniProt P50406); assay: Displacement of [3H]LSD from recombinant human 5-HT6 receptor expressed in CHO cells cell membranes after 60 mins by liquid scintillation counting method
Chain of 5-hydroxytryptamine receptor 6 (P50406 whole entry): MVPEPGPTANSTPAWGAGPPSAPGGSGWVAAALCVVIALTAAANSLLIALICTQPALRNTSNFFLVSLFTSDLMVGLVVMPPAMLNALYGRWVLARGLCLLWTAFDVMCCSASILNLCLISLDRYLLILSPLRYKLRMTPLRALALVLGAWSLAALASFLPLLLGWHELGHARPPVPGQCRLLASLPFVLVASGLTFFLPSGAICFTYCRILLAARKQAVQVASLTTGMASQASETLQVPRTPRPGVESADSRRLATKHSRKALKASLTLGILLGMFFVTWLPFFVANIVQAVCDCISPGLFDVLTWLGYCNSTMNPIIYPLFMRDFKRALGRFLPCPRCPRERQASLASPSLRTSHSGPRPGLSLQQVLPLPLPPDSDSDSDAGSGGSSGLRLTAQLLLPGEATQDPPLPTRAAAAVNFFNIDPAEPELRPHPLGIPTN

Mus musculus [5] = assay: Antidepressant-like activity in Albino Swiss CD-1 mouse assessed as immobility time at 10 mg/kg, ip administered 30 mins prior to test measured for last 4 mins of 6 mins observation by forced swim test (reference value: 153.9 to 201.9 secs); format: functional
D(2) dopamine receptor [6] = target: T1, D(2) dopamine receptor; assay: Displacement of [3H]methylspiperonee from recombinant human D2 receptor expressed in HEK293 cell membranes at 10^-5 M after 60 mins by liquid scintillation counting method
Mus musculus [7] = assay: Anxiolytic-like activity in Albino Swiss CD-1 mouse assessed as increase in number of punished crossings at 10 mg/kg, ip administered for 30 mins prior to test measured for 1 min by four-plate test; format: functional, organism-based
How it was run: (§1)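 Four-plate test in mice, i.p., 30 min before test; vehicle 0.9% NaCl; doses 1.25–10 mg/kg; number of punished crossings counted; mean ± SEM, n = 8–10 mice per group; ANOVA F statistics.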

Mus musculus [8] = assay: Antidepressant-like activity in Albino Swiss CD-1 mouse assessed as immobility time at 20 mg/kg, ip administered 30 mins prior to test measured for last 4 mins of 6 mins observation by forced swim test (reference value: 153.9 to 201.9 secs); format: functional
[9] = target: T3, Alpha-1A adrenergic receptor (Homo sapiens) (UniProt P35348); assay: Displacement of [3H]prazosin from recombinant human alpha1 adrenoceptor expressed in CHO cell membranes at 10^-5 M after 30 mins by liquid scintillation counting method
T3 sequence (whole entry): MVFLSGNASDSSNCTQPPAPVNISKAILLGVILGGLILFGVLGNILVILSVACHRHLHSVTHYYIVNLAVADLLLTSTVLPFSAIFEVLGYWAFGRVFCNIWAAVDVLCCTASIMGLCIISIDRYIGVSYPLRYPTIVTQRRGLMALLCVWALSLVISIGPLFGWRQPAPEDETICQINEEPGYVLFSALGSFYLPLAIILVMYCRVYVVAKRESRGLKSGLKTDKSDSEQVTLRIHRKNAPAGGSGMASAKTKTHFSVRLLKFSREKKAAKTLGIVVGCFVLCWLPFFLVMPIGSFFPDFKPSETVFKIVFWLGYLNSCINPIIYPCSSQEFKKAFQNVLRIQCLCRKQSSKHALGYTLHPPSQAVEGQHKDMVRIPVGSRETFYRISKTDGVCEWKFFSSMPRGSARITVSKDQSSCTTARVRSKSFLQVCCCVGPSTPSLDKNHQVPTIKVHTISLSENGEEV

[10] = target: T4, 5-hydroxytryptamine receptor 7 (Homo sapiens, UniProt P34969); assay: Displacement of [3H]LSD from recombinant human 5-HT7 receptor expressed in CHO cell membranes at 10^-5 M after 60 mins by liquid scintillation counting method
T4 sequence (P34969 whole entry): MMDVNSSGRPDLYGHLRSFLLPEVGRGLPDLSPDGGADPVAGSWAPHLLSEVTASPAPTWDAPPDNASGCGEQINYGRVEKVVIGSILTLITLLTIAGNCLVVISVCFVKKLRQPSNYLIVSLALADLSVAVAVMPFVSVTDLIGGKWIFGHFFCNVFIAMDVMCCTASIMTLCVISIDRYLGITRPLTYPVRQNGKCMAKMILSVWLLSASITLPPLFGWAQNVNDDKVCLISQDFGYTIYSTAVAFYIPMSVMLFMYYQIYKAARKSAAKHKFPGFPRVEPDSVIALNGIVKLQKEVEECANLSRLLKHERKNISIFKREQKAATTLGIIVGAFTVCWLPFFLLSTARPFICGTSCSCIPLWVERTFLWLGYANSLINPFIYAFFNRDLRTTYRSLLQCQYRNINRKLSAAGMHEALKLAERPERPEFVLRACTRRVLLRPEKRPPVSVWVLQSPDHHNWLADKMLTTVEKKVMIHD

Mus musculus [11] = assay: Antidepressant-like activity in Albino Swiss CD-1 mouse assessed as immobility time at 5 mg/kg, ip administered 30 mins prior to test measured for last 4 mins of 6 mins observation by forced swim test (reference value: 153.9 to 201.9 secs); format: functional
Mus musculus [12] = assay: Toxicity in Albino Swiss CD-1 mouse assessed as effect on locomotory activity at 5 to 10 mg/kg, ip administered for 30 mins prior to test measured for 1 min; format: organism-based; conditions: in vivo
How it was run: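 Mice dosed i.p. 30 min before test; vehicle groups received 0.9% NaCl. Spontaneous locomotion scored as number of crossings during a 1-min session. Each dose compared with its own vehicle group by Student t-test; mean ± SEM, n = 8–10 mice per group.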

[13] = target: T2, 5-hydroxytryptamine receptor 1A (Homo sapiens); assay: (§2) Antagonist activity at human 5-HT1A receptor expressed in CHO-K1 cells co-expressing Galpha16 assessed as decrease in serotonin calcium mobilization preincubated for 25 mins followed by serotonin challenge measured for 30 secs by aequorin-derived luminescence assay; format: functional, cell-based
[14] = target: T5, 5-hydroxytryptamine receptor 1A (Homo sapiens, UniProt P08908); assay: as §2; format: functional, cell-based
T5 sequence (P08908 whole entry): T2 sequence (whole entry)

[15] = target: T2, 5-hydroxytryptamine receptor 1A (Homo sapiens); assay: Antagonist activity at human 5-HT1A receptor expressed in CHO-K1 cells co-expressing Galpha16 assessed as decrease in serotonin-induced calcium mobilization preincubated for 25 mins followed by serotonin challenge measured for 30 secs by aequorin-derived luminescence assay relative to control; format: functional, cell-based
[16] = target: T2, 5-hydroxytryptamine receptor 1A (Homo sapiens); assay: Agonist activity at human 5-HT1A receptor expressed in CHO-K1 cells co-expressing Galpha16 assessed as increase in calcium mobilization measured for 30 secs by aequorin-derived luminescence assay relative to serotonin; format: functional, cell-based
D(2) dopamine receptor [17] = target: T1, D(2) dopamine receptor; assay: Displacement of [3H]methylspiperonee from recombinant human D2 receptor expressed in HEK293 cells cell membranes after 60 mins by liquid scintillation counting method
[18] = target: T4, 5-hydroxytryptamine receptor 7; assay: Antagonist activity at human 5-HT7 receptor expressed in CHO-K1 cells assessed as decrease in serotonin-induced cAMP level after 1 hr by TR-FRET assay relative to control; format: functional, cell-based
D(2) dopamine receptor [19] = target: T1, D(2) dopamine receptor; assay: Antagonist activity at human D2 receptor expressed in CHO-K1 cells co-expressing Galphaqi5 assessed as decrease in apomorphine-induced calcium mobilization preincubated for 30 mins followed by apomorphine challenge measured for 30 secs by aequorin-derived luminescence assay; format: functional, cell-based
[20] = target: T4, 5-hydroxytryptamine receptor 7; assay: biochemical; format: cell-based, CHO
[21] = target: T5, 5-hydroxytryptamine receptor 1A; assay: Displacement of [3H]8-OH-DPAT from recombinant human 5-HT1A receptor expressed in HEK293 cell membranes after 60 mins by liquid scintillation counting method
[22] = target: T4, 5-hydroxytryptamine receptor 7; assay: Agonist activity at human 5-HT7 receptor expressed in CHO-K1 cells assessed as increase in serotonin-induced cAMP level after 1 hr by TR-FRET assay relative to serotonin; format: functional, cell-based
Mus musculus [23] = assay: Anxiolytic-like activity in Albino Swiss CD-1 mouse assessed as increase in number of punished crossings at 5 to 10 mg/kg, ip administered for 30 mins prior to test measured for 1 min by four-plate test; format: functional, organism-based; how it was run: as §1
Mus musculus [24] = assay: Toxicity in Albino Swiss CD-1 mouse assessed as death at 30 mg/kg, ip; format: organism-based; conditions: in vivo
How it was run: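 Deaths counted in mice during maximal electroshock (MES) seizure testing after i.p. dosing, 6 mice per dose (3 or 1 at some top doses); recorded as number dead/number tested alongside protection and rotarod motor impairment (10 rpm); untreated control group included.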

[25] = target: T4, 5-hydroxytryptamine receptor 7; assay: Antagonist activity at human 5-HT7 receptor expressed in CHO-K1 cells assessed as decrease in serotonin-induced cAMP level after 1 hr by TR-FRET assay; format: functional, cell-based
[26] = target: T6, Alpha-1A adrenergic receptor (Homo sapiens, UniProt P35348); assay: Displacement of [3H]prazosin from recombinant human alpha1 adrenoceptor expressed in CHO cell membranes after 30 mins by liquid scintillation counting method
T6 sequence (P35348 whole entry): T3 sequence (whole entry)

Row | SMILES | Emax (D(2) dopamine receptor [1]) [%] | pKi [3] | pKi [4] | Time (Mus musculus [5]) [s] | Time (Mus musculus [8]) [s] | Time (Mus musculus [11]) [s] | Activity (Mus musculus [12]) | Kb [13] [nM] | pIC50 [14] | Emax [15] [%] | Emax [16] [%] | also measured
1 | CN(C)CCCN1c2ccccc2Sc2ccc(Cl)cc21 | 5 |  |  |  |  |  |  |  |  |  |  | 
2 | Cc1cc(C)c(OCCOCCN2CCN(CCO)CC2)c(C)c1.Cl.Cl |  | < 5.30 | < 5.30 | 198.1 | 197.3 | 182.6 | Non-Toxic |  |  |  |  | inhibition [2]: inactive; inhibition (D(2) dopamine receptor [6]): inactive; Activity (Mus musculus [7]): Active; inhibition [9]: inactive; inhibition [10]: inactive
3 | COc1ccccc1N1CCN(C[C@@H](C(=O)NC(C)(C)C)c2ccccc2)CC1 |  |  |  |  |  |  |  | 6.6 | 7.77 | 0 | 1 | 
4 | COc1ccccc1N1CCN(CCCOc2ccc(C)cc2C)CC1.Cl | 2 | 6.28 | < 5.30 | 198.1 | 197.3 | 182.6 | Non-Toxic | 1.8 | 8.14 | 2 | 5 | pKi (D(2) dopamine receptor [17]): 7.01; Emax [18]: 5%; pIC50 (D(2) dopamine receptor [19]): 7.75; Kb (D(2) dopamine receptor [19]): 5.29 nM; pKi [20]: 7.82; pKi [21]: 8.70; Emax [22]: 0%; Activity (Mus musculus [23]): inactive; Activity (Mus musculus [24]): Non-Toxic; pIC50 [25]: 5.98; Kb [25]: 448 nM; pKi [26]: 7.96
